{
  "source": "ChEMBL document CHEMBL4118145",
  "about": "“Structure-activity relationship investigation of Phe-Arg mimetic region of human glutaminyl cyclase inhibitors” (Bioorg Med Chem, 2018)",
  "key": {"HT-22": {"tested_on": "HT-22", "test": "Cytotoxicity against mouse HT22 cells assessed as decrease in cell viability at 10 uM by MTT assay relative to control", "format": "cell-based", "settings": "ht-22, 10 µM", "procedure,_shortened": "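HT-22 immortalized hippocampal neuronal cells incubated with compound at 10 μM; viability read by MTT assay and expressed as % of control.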"}, "Mus musculus": {"tested_on": "Mus musculus", "test": "In vivo inhibition of glutaminyl cyclase in ICR mouse brain extract assessed as decrease in levels of human pyroglutamyl-beta-amyloid (1 to 40) containing N-terminal pyroglutamte at position 3 at 25 mg/kg, icv measured next day by sandwich ELISA relative to control", "format": "functional", "settings": "central", "procedure,_shortened": "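Male ICR mice (25 g, n = 4) received icv injection of human Aβ3-40 (5 μL of 1 μg/μL in PBS, 5 µg) into deep cortical/hippocampal tissue via stereotaxic frame, then compound at 25 mg/kg icv. Brain extracts taken next day; Aβ N3pE-40 quantified by sandwich ELISA, expressed as % inhibition versus vehicle control.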"}, "hERG (KCNH2)": {"target": "hERG (KCNH2) (Homo sapiens, UniProt Q12809)", "sequence (Q12809 whole entry)": "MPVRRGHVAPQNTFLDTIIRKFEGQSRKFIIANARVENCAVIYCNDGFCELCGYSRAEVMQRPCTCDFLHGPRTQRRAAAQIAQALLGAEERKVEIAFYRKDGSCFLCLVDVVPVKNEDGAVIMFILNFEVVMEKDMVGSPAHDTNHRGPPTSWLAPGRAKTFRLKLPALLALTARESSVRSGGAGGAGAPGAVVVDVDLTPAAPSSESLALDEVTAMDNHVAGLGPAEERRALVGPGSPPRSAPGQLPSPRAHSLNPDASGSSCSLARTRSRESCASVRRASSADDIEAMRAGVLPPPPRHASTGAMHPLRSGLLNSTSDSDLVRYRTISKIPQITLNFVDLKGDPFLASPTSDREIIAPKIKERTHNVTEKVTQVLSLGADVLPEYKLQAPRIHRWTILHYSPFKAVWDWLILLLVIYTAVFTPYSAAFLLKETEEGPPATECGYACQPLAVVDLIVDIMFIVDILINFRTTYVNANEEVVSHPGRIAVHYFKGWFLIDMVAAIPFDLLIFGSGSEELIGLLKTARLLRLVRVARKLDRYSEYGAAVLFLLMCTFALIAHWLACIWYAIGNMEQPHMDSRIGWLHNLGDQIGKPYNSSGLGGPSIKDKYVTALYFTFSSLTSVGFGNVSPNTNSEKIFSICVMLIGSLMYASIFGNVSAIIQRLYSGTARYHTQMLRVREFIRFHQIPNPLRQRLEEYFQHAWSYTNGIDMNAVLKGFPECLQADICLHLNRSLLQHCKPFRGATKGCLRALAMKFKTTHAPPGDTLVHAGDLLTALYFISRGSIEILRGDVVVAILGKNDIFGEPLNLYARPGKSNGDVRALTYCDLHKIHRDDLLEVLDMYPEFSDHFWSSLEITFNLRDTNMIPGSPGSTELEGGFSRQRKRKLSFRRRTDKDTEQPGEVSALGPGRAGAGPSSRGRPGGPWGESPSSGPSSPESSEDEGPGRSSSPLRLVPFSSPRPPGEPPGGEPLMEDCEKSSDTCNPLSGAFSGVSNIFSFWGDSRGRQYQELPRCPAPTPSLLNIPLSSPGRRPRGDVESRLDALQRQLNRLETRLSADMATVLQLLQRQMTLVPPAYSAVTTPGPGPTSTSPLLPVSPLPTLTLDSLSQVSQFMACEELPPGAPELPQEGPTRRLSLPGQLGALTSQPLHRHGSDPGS", "test": "Inhibition of human ERG at 10 uM relative to control", "procedure,_shortened": "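hERG channel blocking tested at 10 μM, reported as % inhibition.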"}},
  "data": [
    {"smiles": "COc1ccc(NC(=S)NCCCn2cncc2C)cc1OCCN", "values": [
      {"measurement": "Activity", "setting": "HT-22", "result": 100, "unit": "%"},
      {"measurement": "inhibition in vivo at 25 mg/kg", "setting": "Mus musculus", "result": 35.3, "unit": "%"},
      {"measurement": "inhibition at 10 µM", "setting": "hERG (KCNH2)", "result": 15.3, "unit": "%"}
    ]},
    {"smiles": "COc1ccc(NC(=S)NCCCn2cncc2C)cc1OCCCN", "values": [
      {"measurement": "Activity", "setting": "HT-22", "result": 100, "unit": "%"},
      {"measurement": "inhibition in vivo at 25 mg/kg", "setting": "Mus musculus", "result": 12.8, "unit": "%"},
      {"measurement": "inhibition at 10 µM", "setting": "hERG (KCNH2)", "result": 8.8, "unit": "%"}
    ]},
    {"smiles": "COc1ccc(NC(=S)NCCCn2cncc2C)cc1OCCCCN", "values": [
      {"measurement": "Activity", "setting": "HT-22", "result": 100, "unit": "%"},
      {"measurement": "inhibition in vivo at 25 mg/kg", "setting": "Mus musculus", "result": 36.6, "unit": "%"},
      {"measurement": "inhibition at 10 µM", "setting": "hERG (KCNH2)", "result": 2.8, "unit": "%"}
    ]},
    {"smiles": "COc1ccc(NC(=S)NCCCn2cncc2C)cc1OCCC1CCNCC1", "values": [
      {"measurement": "Activity", "setting": "HT-22", "result": 100, "unit": "%"},
      {"measurement": "inhibition in vivo at 25 mg/kg", "setting": "Mus musculus", "result": 1.8, "unit": "%"},
      {"measurement": "inhibition at 10 µM", "setting": "hERG (KCNH2)", "result": 14.9, "unit": "%"}
    ]},
    {"smiles": "Cc1cncn1CCCNC(=S)Nc1ccc(/C=C/C(=O)N2CCN(CCN)CC2)cc1", "values": [
      {"measurement": "Activity", "setting": "HT-22", "result": 100, "unit": "%"},
      {"measurement": "inhibition in vivo at 25 mg/kg", "setting": "Mus musculus", "result": 22.9, "unit": "%"},
      {"measurement": "inhibition at 10 µM", "setting": "hERG (KCNH2)", "result": 7.2, "unit": "%"}
    ]},
    {"smiles": "COc1ccc(NC(=S)NCCCn2cncc2C)cc1OCCCCC1CCNCC1", "values": [
      {"measurement": "Activity", "setting": "HT-22", "result": 100, "unit": "%"},
      {"measurement": "inhibition in vivo at 25 mg/kg", "setting": "Mus musculus", "result": 14.4, "unit": "%"},
      {"measurement": "inhibition at 10 µM", "setting": "hERG (KCNH2)", "result": 35.1, "unit": "%"}
    ]},
    {"smiles": "COc1ccc(NC(=S)NCCCn2cncc2C)cc1OCCCC1CCNCC1", "values": [
      {"measurement": "Activity", "setting": "HT-22", "result": 100, "unit": "%"},
      {"measurement": "inhibition in vivo at 25 mg/kg", "setting": "Mus musculus", "result": 5.5, "unit": "%"},
      {"measurement": "inhibition at 10 µM", "setting": "hERG (KCNH2)", "result": 25.6, "unit": "%"}
    ]},
    {"smiles": "Cc1cncn1CCCNC(=S)Nc1ccc(OCC(=O)NC2CCN(CCN)CC2)cc1", "values": [
      {"measurement": "Activity", "setting": "HT-22", "result": 100, "unit": "%"},
      {"measurement": "inhibition at 10 µM", "setting": "hERG (KCNH2)", "result": 19.9, "unit": "%"}
    ]}
  ]
}
